OX1R antag-1 – antagonists of human orexin 1 receptor. O43613. CHO/OX1R cells, Fluo-8 calcium fluorescence, orexin A. inhibition, % at 5 µM. 0.43% of 330,000 active;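 active = inhibition above its plate's threshold, mean inhibition of all tested compounds on the plate plus 3 SD, cut at about 37% in these data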;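 note: 0% = orexin A challenge wells and 100% = SB-334867-A antagonist wells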
GalR3 antagonist – blocks the human galanin receptor 3 | 0.44% of 360,000 active | HEK293 GalR3-CNG cAMP membrane potential fluorescence; galR3 body fused to GalR1 C-terminus | inhibition, % at 3 µM | O60755;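 active = inhibition above the screen-wide average plus 3 SD, cut at about 13% in these data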;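 note: forskolin and galanin both at EC90 stimulate the cells; cAMP rise reported by CNG channel membrane potential dye signal; 0% = forskolin plus galanin with DMSO and 100% = forskolin alone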
Target sequence (O60755 1-299 limits assumed): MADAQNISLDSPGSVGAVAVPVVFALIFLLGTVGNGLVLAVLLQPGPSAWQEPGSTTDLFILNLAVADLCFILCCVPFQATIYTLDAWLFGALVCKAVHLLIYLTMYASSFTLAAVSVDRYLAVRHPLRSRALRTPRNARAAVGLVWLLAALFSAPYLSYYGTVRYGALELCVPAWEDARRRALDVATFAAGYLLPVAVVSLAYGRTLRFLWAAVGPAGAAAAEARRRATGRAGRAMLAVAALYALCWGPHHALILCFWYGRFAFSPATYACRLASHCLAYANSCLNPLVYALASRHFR
CHO parental Ca – counter-screen: ATP calcium response change in parental CHO cells; inhibition, % at 5.6 µM; parental CHO-K1, ATP-induced calcium, Fluo-8 fluorescence; 0.63% of 330,000 active;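 active = inhibition above that plate's mean sample inhibition plus 3 SD, cut at about 26% in these data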;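 note: 0% = ATP-challenged DMSO wells and 100% = DMSO wells without ATP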
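test system = CHO parental line | reagent = ATP stimulus | measured by = intracellular calcium via Fluo-8 no-wash fluorescent dye | control set = ATP and no-ATP DMSO wells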
OX1R antag-2 – antagonists of human orexin 1 receptor (OX1R); OX1R-expressing cells, FRET antagonist read-out; inhibition, % at 6.6 µM; 1.8% of 330,000 active; AID 485270; in the data active = inhibition mostly above about 38%, no sharp cut-off; inactive = mostly below about 40%;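 note: 0% = agonist challenge alone and 100% = reference antagonist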
GPR7 antagonist – antagonists of human GPR7 (neuropeptides B/W receptor 1); GPR7-expressing cells, fluorescence antagonist assay; P48145; inhibition, % at 4.4 µM; 1.1% of 290,000 active; in the data active = inhibition above about 16%, passing the limit was not always enough;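 note: cells stimulated with the agonist NPW; 0% = agonist with vehicle and 100% = vehicle without agonist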
Target sequence (P48145 whole entry, looked up): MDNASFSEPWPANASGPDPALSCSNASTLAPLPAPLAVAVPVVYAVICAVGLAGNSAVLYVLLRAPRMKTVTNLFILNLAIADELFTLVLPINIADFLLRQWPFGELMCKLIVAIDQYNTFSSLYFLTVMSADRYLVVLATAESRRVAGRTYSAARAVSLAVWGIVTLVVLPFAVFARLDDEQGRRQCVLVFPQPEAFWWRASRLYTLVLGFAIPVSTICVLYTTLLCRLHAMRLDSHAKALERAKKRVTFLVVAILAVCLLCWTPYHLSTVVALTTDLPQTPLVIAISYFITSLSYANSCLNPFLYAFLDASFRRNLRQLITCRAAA
Starred values were filed as active, the others as inactive; / = not tested or not shown. Shown are actives, neighbours in structure and some others; about 3.1% of the full set was active somewhere.

SMILES | OX1R antag-1 | GalR3 antagonist | CHO parental Ca | OX1R antag-2 | GPR7 antagonist
COc1cccc([C@@H]2CC=C(C(=O)O)[C@H](c3ccccc3)N2S(=O)(=O)c2ccc(C)cc2)c1 | -19 | -7 | -14 | 24 | /
CC(NC(=O)c1cc2c(=O)n3ccccc3nc2n(CC2CCCO2)c1=N)c1ccccc1 (stereo not given) | -19 | -9 | -9 | 37* | 0
CCNC(=O)C(=O)Nc1ccc([N+](=O)[O-])cc1 | -21 | -4 | -7 | 83 | -6
CNC(=O)c1ccsc1NC(=O)c1ccccc1 | -8 | -3 | -5 | 43* | /
COc1ccc(/C=N/NC(=O)c2nn(-c3ccccc3)c(=O)c3c(N)scc23)cc1 | 0 | -6 | -3 | 70* | -8
CCOC(=O)c1sc(NC(=O)CN2C(=O)NC3(CCCCCCC3)C2=O)c(C(=O)OCC)c1C | -11 | -3 | -12 | 1 | 0
O=C(NCCc1ccccc1)C(c1cccs1)N(C(=O)CCl)c1ccc(Cl)cc1 (stereo not given) | -21 | -6 | -15 | 39 | 23*
c1cc2[nH]snc2c2nc(C3CC3)nc12 | -10 | -4 | -10 | 46* | -6
COc1cccc(CNC(=O)c2ccc(OCC(=O)N3CCOCC3)c(OC)c2)c1 | -37 | 0 | -10 | 17 | /
O=C(Nn1c(C2CCCCC2)nc2ccccc2c1=O)c1ccc(Cl)c([N+](=O)[O-])c1 | -19 | -6 | -22 | 53* | -16
O=C(NCC1CCCO1)C1CCCN(S(=O)(=O)c2cccc3nsnc23)C1 (stereo not given) | -2 | -5 | -9 | 55* | -8
Cn1cc(CNC(=O)c2cc(COc3ccc4c(c3)CCCC4)on2)cn1 | -17 | -2 | -15 | 2 | -10
Cc1oncc1C(=O)Nc1cccc(C#N)c1 | -5 | 3 | 3 | 13 | 2
Cc1nn(Cc2ccc(C(=O)N3CCN(C(=O)c4ccco4)CC3)o2)c(C)c1[N+](=O)[O-] | -17 | -2 | -12 | 66* | -10
CCN1CCN(C(=O)C2CCCN(S(=O)(=O)c3cccc4nsnc34)C2)CC1 (stereo not given) | -16 | -7 | -13 | 52* | -8
CN(CC(=O)Nc1ccccc1Cl)C(=O)C1CSC2(C)CCC(=O)N12 (stereo not given) | -2 | -5 | 0 | -2 | /
COc1ccc(CS(=O)(=O)/C(Cl)=C(/Cl)C(=O)Nc2ccc(OC)nc2)cc1 | -20 | / | -4 | 28 | 39*
CC1Sc2ccc(S(=O)(=O)N3CCC(C(=O)Nc4cccc(Cl)c4)CC3)cc2NC1=O (stereo not given) | 30 | -6 | 58* | 14 | 23
COc1cccc(NC(=O)C2CCCN(S(=O)(=O)c3cccc4nsnc34)C2)c1 (stereo not given) | 23 | 0 | -14 | 85* | -3
Cc1cc(C)c2c(N)c(C(=O)N/N=C/c3cccnc3)sc2n1 | -19 | 3 | -8 | 47* | 1
COC(=O)N1C[C@H](O)[C@H](O)C[C@@H]1c1ccccc1Br | / | -7 | / | / | /
Cc1ccc(Nc2cc(C)nn2-c2nc(C)cc(=O)[nH]2)cc1 | 41* | / | 55* | 10 | 5
CCN(c1cccc(C)c1)S(=O)(=O)c1ccc2c(c1)oc(=O)n2C | -22 | -11 | -13 | 9 | 14
Cc1ccc(C(=O)Nc2ccncc2)c(C)c1 | -16 | -10 | -6 | -10 | -16
CCc1ccc(NC(=O)Cn2nc(C(F)(F)F)c3c2CCC3)cc1 | 1 | -3 | 40* | 24 | -22
SMILES | OX1R antag-1 | GalR3 antagonist | CHO parental Ca | OX1R antag-2 | GPR7 antagonist
COc1ccc(S(=O)(=O)NCCCN2CCCC2=O)c(OC)c1 | -6 | -2 | -4 | 6 | -8
C/C(=N\Nc1nc2ccccc2s1)c1cccs1 | -22 | -4 | -19 | 56* | -18
COc1cc(/C=N/NC(=O)c2cccc(C)c2)ccc1OCC(=O)Nc1ccccc1 | -31 | -2 | -12 | 11 | /
CC(C)OCCCNC(=O)CCC(=O)NNc1nc2ccccc2c2nc(-c3ccccc3)nn12 | 19 | 2 | -13 | 66* | 13
Cc1ccc2nc3c(cc(C(=O)NCc4ccccc4)c(=N)n3CCCn3ccnc3)c(=O)n2c1 | / | -3 | / | / | /
CCOc1cc(CNCCc2ccc(S(N)(=O)=O)cc2)cc(Cl)c1OCc1ccccc1 | 55* | / | 58* | -4 | 21
O=C(CSc1nnnn1-c1ccccc1)Nc1ccc(Cl)cn1 | 0 | -3 | 44* | 11 | -4
CCCOC(=O)c1cccc(NC(=O)COc2ccc([N+](=O)[O-])cc2)c1 | 24 | 3 | 32* | 34 | 9
O=C(CCC(=O)N1CCCC(Nc2ccccc2)C1)c1ccc(F)cc1 (stereo not given) | -2 | -5 | -20 | -3 | -10
C=CCNC(=O)c1c(Br)cnn1-c1ccc(C)cc1 | -29 | 0 | 0 | 12 | 18*
N=c1nc2n(cc1F)C1OC(CO)C(O)C1O2 (stereo not given) | / | -5 | / | / | /
CC1CCc2nc3ccccc3c(C(=O)OCC(=O)NC3CCS(=O)(=O)C3)c2C1 (stereo not given) | -23 | -1 | -14 | 26 | 9
Cc1ccc(/C=N\NC(=O)c2cc([N+](=O)[O-])cc([N+](=O)[O-])c2)o1 | -25 | 0 | -10 | 65* | 8
OC(c1ccccc1)(c1ccccc1)C1CCN(CCCOc2ccc(-c3ccncc3)cc2)CC1 | / | -8 | / | / | /
O=C(NC1CCN(Cc2ccccc2)CC1)C1CCCN(S(=O)(=O)c2cccc3nonc23)C1 (stereo not given) | -19 | -4 | -19 | 70* | 5
CC(C)[C@H](NC(=O)C1CCCC1)C(=O)N1CCC[C@H]1C(=O)NCCc1ccccc1Cl | / | -3 | / | / | /
O=S(=O)(NCCCCCNS(=O)(=O)c1c(F)cccc1F)c1ccc2c(c1)OCCO2 | -7 | -5 | -8 | 16 | /
CCCn1c(=N)c(C(=O)NC2CCCC2)cc2c(=O)n3cccc(C)c3nc21 | -20 | -2 | -19 | 81* | -1
Cc1nn(C(C)(C)C)c(OC(=O)c2ccco2)c1Sc1ccccc1 | -9 | -4 | -7 | 22 | -8
CCn1c2ccccc2c2nnc(SCCCn3c(=O)[nH]c4ccccc43)nc21 | -30 | / | -34 | 36* | -2
COc1ccccc1CNC(=O)[C@H](C)NC(=O)[C@@H]1Cc2ccccc2CN1 | -23 | 9 | -6 | 14 | -1
CC1CCN(CCNC(=O)C2CCCN(S(=O)(=O)c3cccc4nonc34)C2)CC1 (stereo not given) | -19 | -3 | 0 | 70* | 9
CCN(CC)c1ccc(/C=C(/C#N)c2nc3ccc(C)cc3[nH]2)c(OC(C)C)c1 | 116* | -6 | 68* | 19 | 38*
COc1ccccc1NS(=O)(=O)c1cc(NC(=O)CNC(=O)c2ccccc2)ccc1C | 9 | -12 | -21 | 35 | 0
O=C(N/N=C/c1ccc([N+](=O)[O-])o1)C1CCCC1 | -16 | -2 | 8 | 91* | -11

Screening results deposited in PubChem BioAssay by The Scripps Research Institute Molecular Screening Center.
